Results reported in PMC4926610 (Journal of natural products, 2016).
Entries after “also recorded” stand apart in the source; their conditions may differ. Blank lines part the entries; values can stand above or below the molecule they belong to.

Assays:
p97-cys0 = p97-cys0 (Homo sapiens, UniProt P55072); test: Malachite green ATPase assay, cysteineless p97; format: biochemical; details: Figure 6A
[1] = target: N-ethylmaleimide sensitive factor (NSF) (Homo sapiens, UniProt P46459); test: Malachite green ATPase assay, NSF; format: biochemical
Chain of N-ethylmaleimide sensitive factor (NSF) (P46459 whole entry, species assumed): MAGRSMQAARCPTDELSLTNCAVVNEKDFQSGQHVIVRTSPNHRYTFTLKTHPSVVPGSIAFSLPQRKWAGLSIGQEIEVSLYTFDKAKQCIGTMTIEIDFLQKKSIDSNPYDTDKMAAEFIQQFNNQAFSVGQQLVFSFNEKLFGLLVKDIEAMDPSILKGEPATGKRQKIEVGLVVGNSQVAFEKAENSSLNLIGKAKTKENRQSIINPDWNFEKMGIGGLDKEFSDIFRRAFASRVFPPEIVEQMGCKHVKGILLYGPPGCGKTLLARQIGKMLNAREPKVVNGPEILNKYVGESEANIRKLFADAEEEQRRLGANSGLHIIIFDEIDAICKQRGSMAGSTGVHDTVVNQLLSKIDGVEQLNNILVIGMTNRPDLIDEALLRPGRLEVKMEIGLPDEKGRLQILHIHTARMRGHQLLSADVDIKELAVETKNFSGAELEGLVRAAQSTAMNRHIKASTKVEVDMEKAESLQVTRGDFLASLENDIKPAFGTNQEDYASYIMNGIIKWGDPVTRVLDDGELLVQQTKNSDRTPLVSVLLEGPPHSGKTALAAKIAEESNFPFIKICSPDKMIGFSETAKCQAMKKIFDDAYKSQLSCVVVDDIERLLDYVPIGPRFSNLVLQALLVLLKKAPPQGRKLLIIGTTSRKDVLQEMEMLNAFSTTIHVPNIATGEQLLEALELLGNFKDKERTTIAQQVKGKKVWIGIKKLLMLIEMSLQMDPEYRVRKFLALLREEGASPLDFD

p97-C209A = p97-C209A (Homo sapiens, UniProt P55072, C209A); test: biochemical
Chain of p97-C209A (P55072 whole entry C209A, the tested form may be a part): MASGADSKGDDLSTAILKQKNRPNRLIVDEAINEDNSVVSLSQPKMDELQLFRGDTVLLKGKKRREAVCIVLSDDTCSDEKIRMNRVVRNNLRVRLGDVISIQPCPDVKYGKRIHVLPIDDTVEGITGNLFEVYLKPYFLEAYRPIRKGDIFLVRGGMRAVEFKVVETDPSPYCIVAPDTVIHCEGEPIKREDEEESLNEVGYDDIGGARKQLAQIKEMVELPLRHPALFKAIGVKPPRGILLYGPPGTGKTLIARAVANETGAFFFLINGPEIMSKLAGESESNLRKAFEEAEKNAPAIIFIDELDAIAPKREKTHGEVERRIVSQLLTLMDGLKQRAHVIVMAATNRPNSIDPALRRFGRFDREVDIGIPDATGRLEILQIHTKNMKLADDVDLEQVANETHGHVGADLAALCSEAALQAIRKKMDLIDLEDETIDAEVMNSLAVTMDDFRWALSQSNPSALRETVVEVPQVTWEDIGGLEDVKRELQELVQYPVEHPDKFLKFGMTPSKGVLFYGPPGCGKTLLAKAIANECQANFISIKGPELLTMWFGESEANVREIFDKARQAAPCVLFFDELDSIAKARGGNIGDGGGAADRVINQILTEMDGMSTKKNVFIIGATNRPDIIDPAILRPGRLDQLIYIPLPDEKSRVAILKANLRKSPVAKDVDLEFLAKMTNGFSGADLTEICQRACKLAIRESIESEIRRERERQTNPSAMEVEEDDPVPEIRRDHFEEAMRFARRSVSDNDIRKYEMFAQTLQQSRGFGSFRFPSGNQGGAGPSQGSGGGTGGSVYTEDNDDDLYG

[2] = tested on: HEK293 cells stably expressing Ub^G76 VGFP; test: Ub^G76 VGFP ubiquitin fusion degradation; format: cell-based, human; details: 10.0, 20.0 and 50.0 μM
Procedure, shortened: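 Stable reporter HEK293 lines seeded at 2 × 10^6 cells in phenol-red free DMEM plus 10% FBS, grown 18 h at 37 °C under 5% CO2. Then treated with 10.0, 20.0 or 50.0 μM test compound (0.1% final DMSO). DMSO 0.1% negative control and MG132 10.0 μM positive control were included. GFP-positive cells counted by flow cytometry: 488 nm excitation, 530/30 emission, 10 000 events gated on FSC/SSC.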

[3] = target: type I AAA+ chaperone ClpX (Escherichia coli, UniProt P0A6H1); test: Malachite green ATPase assay, ClpX; format: biochemical
Chain of type I AAA+ chaperone ClpX (P0A6H1 whole entry): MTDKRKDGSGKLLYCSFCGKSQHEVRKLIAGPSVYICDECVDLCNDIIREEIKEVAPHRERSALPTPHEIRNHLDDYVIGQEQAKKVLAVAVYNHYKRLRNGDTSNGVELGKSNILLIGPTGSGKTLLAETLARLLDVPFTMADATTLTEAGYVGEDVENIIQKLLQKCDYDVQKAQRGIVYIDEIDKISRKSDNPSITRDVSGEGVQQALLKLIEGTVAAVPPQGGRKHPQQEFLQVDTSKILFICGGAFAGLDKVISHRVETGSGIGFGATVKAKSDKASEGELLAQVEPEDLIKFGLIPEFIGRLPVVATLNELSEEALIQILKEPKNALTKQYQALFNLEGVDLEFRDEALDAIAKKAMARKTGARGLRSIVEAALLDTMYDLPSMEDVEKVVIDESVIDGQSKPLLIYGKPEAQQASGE

p97 (wt-p97) = p97 (wt-p97) (Homo sapiens, UniProt P55072); test: Malachite green assay for p97 ATPase activity; format: biochemical
Chain of p97 (wt-p97) (P55072 whole entry): as the sequence (P55072 whole entry C209A, the tested form may be a part) above, with A209C counted along it
Procedure, shortened: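 Hydrolysis started with 2.0 mM ATP at 37 °C. Aliquots taken at 2, 4, 6, 8 and 10 min were quenched in malachite green/ammonium molybdate/HCl/Tween 20 reagent. IC50 was taken from dose–response curves.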

p97 = p97 (Homo sapiens, UniProt P55072); format: biochemical; details: 100.0 μM compound, 1.0 μM p97, 6 h at 21 °C, then dialysis; Figure 6B
Chain of p97 (P55072 whole entry): as the sequence (P55072 whole entry C209A, the tested form may be a part) above, with A209C counted along it
Procedure, shortened: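 Dialysed into assay buffer, fresh buffer 3 times every 2 h. ATPase started with 2.0 mM ATP; aliquots every 10 min up to 1 h into malachite green, citrate-quenched, OD660 converted to phosphate via standard curve, plotted against time.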

chaperonin GroEL = chaperonin GroEL (Escherichia coli, UniProt P0A6F5); test: Malachite green ATPase assay, GroEL; format: biochemical
Chain of chaperonin GroEL (P0A6F5 whole entry): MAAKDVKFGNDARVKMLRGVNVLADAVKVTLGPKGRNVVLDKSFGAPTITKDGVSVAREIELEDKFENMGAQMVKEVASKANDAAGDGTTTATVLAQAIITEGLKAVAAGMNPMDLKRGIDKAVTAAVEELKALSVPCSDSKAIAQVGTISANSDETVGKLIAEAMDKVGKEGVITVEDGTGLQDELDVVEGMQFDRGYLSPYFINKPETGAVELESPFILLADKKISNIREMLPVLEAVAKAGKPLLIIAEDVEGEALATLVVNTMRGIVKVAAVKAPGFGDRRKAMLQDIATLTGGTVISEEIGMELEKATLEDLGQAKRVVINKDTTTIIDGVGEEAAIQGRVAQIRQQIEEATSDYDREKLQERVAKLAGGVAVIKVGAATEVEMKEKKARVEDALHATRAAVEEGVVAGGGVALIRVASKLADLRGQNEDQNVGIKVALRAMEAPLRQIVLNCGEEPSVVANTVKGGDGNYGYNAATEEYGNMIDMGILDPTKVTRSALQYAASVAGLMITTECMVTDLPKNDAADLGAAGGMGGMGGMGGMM

[4] = isolated from Rhodotorula glutinis T-110; cited from earlier work

Chain of p97-cys0 (P55072 2-806): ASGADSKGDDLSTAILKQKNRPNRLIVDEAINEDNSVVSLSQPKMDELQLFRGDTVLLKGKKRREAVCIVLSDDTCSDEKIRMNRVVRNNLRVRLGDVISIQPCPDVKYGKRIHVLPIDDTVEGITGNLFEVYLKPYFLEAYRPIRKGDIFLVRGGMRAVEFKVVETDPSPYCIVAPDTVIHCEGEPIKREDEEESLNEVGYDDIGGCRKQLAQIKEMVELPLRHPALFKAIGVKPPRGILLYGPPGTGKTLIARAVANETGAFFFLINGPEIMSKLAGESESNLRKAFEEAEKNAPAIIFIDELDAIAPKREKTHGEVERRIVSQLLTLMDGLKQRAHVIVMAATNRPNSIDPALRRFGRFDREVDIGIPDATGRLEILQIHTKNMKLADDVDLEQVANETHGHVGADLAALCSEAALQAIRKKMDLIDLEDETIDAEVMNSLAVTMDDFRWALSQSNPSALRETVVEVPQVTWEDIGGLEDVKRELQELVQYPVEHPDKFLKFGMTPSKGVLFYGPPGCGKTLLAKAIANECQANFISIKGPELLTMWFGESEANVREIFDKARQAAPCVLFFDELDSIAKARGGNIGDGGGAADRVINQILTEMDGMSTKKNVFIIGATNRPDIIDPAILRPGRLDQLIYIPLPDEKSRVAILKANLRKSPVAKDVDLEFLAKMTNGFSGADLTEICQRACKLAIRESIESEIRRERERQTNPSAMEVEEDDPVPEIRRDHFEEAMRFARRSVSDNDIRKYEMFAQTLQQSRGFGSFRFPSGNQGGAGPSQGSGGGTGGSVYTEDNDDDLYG

SMILES: C=C1OC(=O)C2(C1=O)[C@H](/C=C/C=C/CCC)C=C[C@@H](O)[C@@H]2O (mixture of isomers) [compound 2, oxaspirol B]
activity against cysteine-less p97 variant Cys0 (in words) (p97-cys0): no activity
IC50 [1]: > 200 µM
IC50 (p97-C209A): 18 ± 4.7 µM
rescue of Ub^G76 VGFP reporter (number of GFP positive cells by FACS) [2]: dose-dependent inhibition of GFP fluorescence loss; also recorded: rescued in the presence of 2 in a dose-dependent manner
IC50 [3]: > 200 µM
effect of ATP concentration on IC50 of p97 inhibition (p97 (wt-p97); data not shown): no effect
p97 ATPase inhibitory activity (in words) (p97 (wt-p97); malachite green-based ATPase assay): moderate; also recorded: showed activity
inhibition of p97 ATPase after extensive dialysis (reversibility) (p97): No inhibition of p97 was evident after extensive dialysis; also recorded: p97 ATPase activity is restored
IC50 (chaperonin GroEL): > 200 µM

IC50 (p97 (wt-p97)): > 200 µM
SMILES: C=C1OC(=O)[C@]2(C1=O)[C@H](/C=C/C=C/CCC)C=C[C@@H](OC(C)=O)[C@@H]2OC(C)=O (single isomer, unassigned; isomer 5a) [5a, 9,10-Diacetyloxaspirol B Isomer 5a]

IC50 (p97 (wt-p97)): > 200 µM
SMILES: C=C1OC(=O)[C@@]2(C1=O)[C@H](/C=C/C=C/CCC)C=C[C@@H](OC(C)=O)[C@@H]2OC(C)=O (single isomer, unassigned; isomer 5b) [5b, 9,10-Diacetyloxaspirol B Isomer 5b]

SMILES: CCCC=CC=C[C@@H]1C=C[C@@H](O)[C@H](O)[C@]12C(=O)OC(C)[C@@H]2O (stereo partly drawn) [compound 1, (4R,5R,6R,9R,10R)-6-(hepta-1,3-dien)yl-4,9,10-trihydroxy-3-methyl-2-oxaspiro[4,5]dec-7-en-1-one]
antibacterial activity (in words) [4]: weakly active

SMILES: C[C@H]1CCC/C=C/C(=O)c2c(O)cc(O)cc2CC(=O)O1 [dehydrocurvularin, reference compound]
inhibition of p97 ATPase after extensive dialysis (reversibility) (p97): continued inhibition even after extensive dialysis
